Measured values: article PMC4068216 (ACS Chemical Biology, 2014)
Values belong to the molecule of their own block, whether it stands above or below them.

Assays:
[1] = target: T1, LAT3 (Homo sapiens, UniProt O75387); assay: [3H]-L-leucine uptake assay in LNCaP cells; assay type: cell-based
T1 sequence (O75387 1-559): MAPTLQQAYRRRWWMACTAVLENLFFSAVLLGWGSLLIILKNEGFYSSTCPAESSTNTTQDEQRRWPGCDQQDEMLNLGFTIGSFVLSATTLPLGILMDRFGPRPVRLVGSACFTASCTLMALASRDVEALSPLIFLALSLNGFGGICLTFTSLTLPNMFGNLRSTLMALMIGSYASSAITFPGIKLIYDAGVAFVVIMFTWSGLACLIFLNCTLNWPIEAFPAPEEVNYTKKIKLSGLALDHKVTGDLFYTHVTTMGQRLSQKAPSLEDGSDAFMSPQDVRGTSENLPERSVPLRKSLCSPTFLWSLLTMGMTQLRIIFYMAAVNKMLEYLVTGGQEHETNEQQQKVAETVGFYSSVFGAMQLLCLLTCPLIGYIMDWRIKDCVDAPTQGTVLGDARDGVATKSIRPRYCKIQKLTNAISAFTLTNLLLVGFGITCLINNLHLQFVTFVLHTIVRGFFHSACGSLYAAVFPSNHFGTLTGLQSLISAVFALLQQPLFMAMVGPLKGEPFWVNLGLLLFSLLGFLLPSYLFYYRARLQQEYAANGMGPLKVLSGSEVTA
How it was run: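 Dose–response: LNCaP cells (3 × 10^4/well) took up 0.3 μCi [3H]-L-leucine (200 nM) in leucine-free RPMI with 10% dialysed FBS for 15 min at 37 °C. Screen: 10^4 cells/well in HBSS with 10% dialysed FBS and 50 mM L-glutamine, added onto preloaded fractions, n = 1 per fraction. Controls were 0.5% DMSO and 10 mM BCH. Cells were filter-harvested for scintillation counting.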

[2] = system: LNCaP cells; assay: BrdU incorporation assay in LNCaP cells; assay type: cell-based, human; conditions: BCH 10 mM, ESK242 and ESK246 50 μM, 22 h then BrdU 2 h
How it was run: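 LNCaP cells (2 × 10^5 per 6-well) adhered overnight, were serum-starved, then exposed to test compound, DMSO vehicle or BCH for 22 h. BrdU (150 μg/mL) was added for a further 2 h. Cells were detached, fixed and stained with APC anti-BrdU (1:50) and 7-AAD, then analysed by flow cytometry. Three separate experiments; one-way ANOVA.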

[3] = system: LAT1; conditions: only tested on LAT1 and LAT2; cited from earlier work
[4] = system: HT-29 colorectal adenocarcinoma cell; conditions: in vitro and in vivo; cited from earlier work
[5] = substrate: CC(C)C[C@H](N)C(=O)O; assay: [3H]-L-leucine uptake in Xenopus laevis oocytes expressing LAT3; assay type: cell-based, human; conditions: other: no inhibitor, pH 7.5

- IC50 [1]: 4.06 ± 0.0011 mM
- leucine uptake ([1]; high-throughput screen, positive control 10 mM, LNCaP cells): 30–40 % of control
Molecule: NC1(C(=O)O)CC2CCC1C2 (stereo not shown) [BCH, 2-aminobicyclo[2.2.1]heptane-2-carboxylic acid]
- BrdU incorporation [2]: 14.7%
- BrdU incorporation relative to control [2]: 51.6 % of control

Molecule: Nc1cc(COc2c(Cl)cc(C[C@H](N)C(=O)O)cc2Cl)c2oc(-c3ccccc3)nc2c1 [JPH203/KYT-0353]
- selectivity, LAT1 versus LAT2 [3]: selectivity for LAT1-mediated transport
- HT-29 cell growth [4]: suppression of HT-29 colorectal adenocarcinoma cell growth in vitro and in vivo

B1: LAT3 (Homo sapiens) (protein)
chain: T1 sequence (O75387 1-559)
- Km [5]: 6.3 ± 0.5 mM
